Reference: ChEMBL document CHEMBL3272319, “Alkyl streptozotocin analogues with improved biological activities” (J Med Chem, 1976)

Columns and labels:
Mus musculus [1] = experiment: Toxicity in BDF1 mouse allografted with mouse L1210 cells assessed as mortality at 100 mg/kg, ip qd for 5 days; type: organism-based; parameters: dose 100 mg/kg, route intraperitoneal; details: in vivo, 120 h
Outline: (§1)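 L1210 (1 × 10^5 cells) implanted into BDF1 mice, six per group; compound in saline ip once daily days 1-5; effect read as % increase in life span, ILS = [(treated life span/control life span) − 1] × 100.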

Ehrlich [2] = experiment: Antitumor activity against mouse EAC allografted in ICR mouse assessed as tumor growth at 125 mg/kg, ip qd for 5 days measured on day 7 relative to control; type: functional; details: route intraperitoneal
Outline: (§2)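 Ehrlich ascites carcinoma (1 × 10^7 cells) implanted into ICR mice, six per group. Drug in saline ip, qd days 1–5. Mice killed day 7. Total packed cell volume = ascites volume × % packed cell volume; T/C % = TPCV treated/control × 100. Activity graded from T/C.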

Mus musculus [3] = experiment: Toxicity in ICR mouse allografted with mouse EAC assessed as mortality at 125 mg/kg, ip qd for 5 days; type: organism-based; parameters: dose 125 mg/kg, route intraperitoneal; details: in vivo, 120 h
Outline: (§3)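 Ehrlich ascites carcinoma (1 × 10^7 cells) implanted into ICR mice, six per group; compound ip daily for 5 days; mice sacrificed day 7; tumour burden as total packed cell volume (ascites volume × PCV), T/C % vs controls; mortality recorded.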

Rattus norvegicus [4] = experiment: Diabetogenic activity in iv dosed Wistar rat assessed as increase in blood sugar level administered as single dose by glucose oxidase method; type: ADME, organism-based; details: in vivo
Outline: (§4)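 Male Wistar rats, about 200 g, five per group, fasted 16 h. Single iv dose into the femoral vein in physiological saline, equimolar across compounds. Caudal-vein blood sampled at set times over 24 h. Sugar measured by glucose oxidase.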

L1210 [5] = experiment: Antitumor activity against mouse L1210 cells allografted in BDF1 mouse assessed as increase in host lifespan at 100 mg/kg, ip qd for 5 days relative to control; type: functional; details: 120 h, route intraperitoneal; outline: as §1
Mus musculus [6] = experiment: Toxicity in ICR mouse allografted with mouse S180A assessed as mortality at 50 mg/kg, ip qd for 5 days; type: organism-based; parameters: dose 50 mg/kg, route intraperitoneal; details: in vivo, 120 h
Outline: (§5)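 Ascites Sarcoma 180 (1 × 10^7 cells) implanted into ICR mice, six per group; compound in saline ip once daily days 1-5; sacrifice on day 7; total packed cell volume (ascites volume × PCV) compared with controls as T/C %; mortality recorded.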

[7] = Antitumor activity against mouse S180A allografted in ICR mouse assessed as tumor growth at 50 mg/kg, ip qd for 5 days measured on day 7 relative to control; type: functional; details: route intraperitoneal
Outline: (§6)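 Ascites Sarcoma 180 (1 × 10^7 cells) implanted into ICR mice, six animals per group. Five daily ip injections in saline (days 1–5). Sacrificed day 7. T/C % computed from total packed cell volume (ascites volume × PCV) vs controls. Grades: 100-66 = -, 65-41 = +, 40-11 = ++, 10-0 = +++.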

[8] = Ratio of compound LD50 to streptozotocin LD50 for JCL-ICR mouse; type: ADME, organism-based; details: in vivo
Ehrlich [9] = experiment: Antitumor activity against mouse EAC allografted in ICR mouse assessed as tumor growth at 150 mg/kg, ip qd for 5 days measured on day 7 relative to control; type: functional; details: route intraperitoneal; outline: as §2
Mus musculus [10] = experiment: (§7) Acute toxicity in ip dosed JCL-ICR mouse assessed as animal death; type: organism-based; details: in vivo
Outline: (§8)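 Groups of ten female JCL-ICR mice given single ip dose in physiological saline; deaths followed over 7 days; LD50 (and LD10) derived by Litchfield–Wilcoxon method.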

[11] = as §7; type: organism-based; details: JCL-ICR, in vivo; outline: as §8
Mus musculus [12] = experiment: Ratio of compound LD10 to streptozotocin LD10 for JCL-ICR mouse; type: ADME, organism-based; details: in vivo
L1210 [13] = experiment: Antitumor activity against mouse L1210 cells allografted in BDF1 mouse assessed as increase in host lifespan at 50 mg/kg, ip qd for 5 days relative to control; type: functional; details: 120 h, route intraperitoneal; outline: as §1
Mus musculus [14] = experiment: Toxicity in ICR mouse allografted with mouse EAC assessed as mortality at 150 mg/kg, ip qd for 5 days; type: organism-based; parameters: dose 150 mg/kg, route intraperitoneal; details: in vivo, 120 h; outline: as §3
Mus musculus [15] = experiment: Toxicity in BDF1 mouse allografted with mouse L1210 cells assessed as mortality at 50 mg/kg, ip qd for 5 days; type: organism-based; parameters: dose 50 mg/kg, route intraperitoneal; details: in vivo, 120 h; outline: as §1
Proteus vulgaris = experiment: Antibacterial activity against Proteus vulgaris AHU 1469 assessed as growth inhibition after 18 hrs by broth dilution method; type: functional; details: AHU 1469, 18 h
Outline: (§9)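 Twofold serial dilutions in heart infusion broth. Inoculum was a 24-h heart infusion broth culture diluted 100-fold in physiological saline. Tubes incubated 30 °C for 18 h; the table footnote gives 32 °C for 24 h. MIC in µg/ml is the lowest level giving complete growth inhibition.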

Salmonella typhi = experiment: Antibacterial activity against Salmonella typhi IFM 3020 assessed as growth inhibition after 18 hrs by broth dilution method; type: functional, Salmonella enterica subsp. enterica serovar Typhi; details: Salmonella enterica, IFM 3020, 18 h
Outline: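 Twofold serial dilutions in heart infusion broth; inoculum from 24 h heart infusion broth culture diluted 100-fold in physiological saline; tubes incubated 30 °C for 18 h; MIC (µg/ml) = lowest level giving complete growth inhibition.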

Bacillus subtilis = experiment: Antibacterial activity against Bacillus subtilis ATCC 6633 assessed as growth inhibition after 18 hrs by broth dilution method; type: functional; details: ATCC 6633, 18 h; outline: as §9
Micrococcus luteus = experiment: Antibacterial activity against Sarcina lutea ATCC 9341 assessed as growth inhibition after 18 hrs by broth dilution method; type: functional; details: ATCC 9341, 18 h; outline: as §9
[16] = Antitumor activity against mouse S180A allografted in ICR mouse assessed as tumor growth at 25 mg/kg, ip qd for 5 days measured on day 7 relative to control; type: functional; details: route intraperitoneal; outline: as §6
Enterococcus faecalis = experiment: Antibacterial activity against Streptococcus faecalis ATCC 10541 assessed as growth inhibition after 18 hrs by broth dilution method; type: functional; details: ATCC 10541, 18 h; outline: as §9
Mus musculus [17] = experiment: Toxicity in ICR mouse allografted with mouse S180A assessed as mortality at 25 mg/kg, ip qd for 5 days; type: organism-based; parameters: dose 25 mg/kg, route intraperitoneal; details: in vivo, 120 h; outline: as §5
Klebsiella pneumoniae = experiment: Antibacterial activity against Klebsiella pneumoniae ATCC 10031 assessed as growth inhibition after 18 hrs by broth dilution method; type: functional; details: ATCC 10031, 18 h; outline: as §9
Pseudomonas fluorescens = experiment: Antibacterial activity against Pseudomonas fluorescens NIHJ B-254 assessed as growth inhibition after 18 hrs by broth dilution method; type: functional; details: NIHJ B-254, 18 h; outline: as §9
Shigella sonnei = experiment: Antibacterial activity against Shigella sonnei assessed as growth inhibition after 18 hrs by broth dilution method; type: functional; outline: as §9
Escherichia coli = experiment: Antibacterial activity against Escherichia coli NIHJ JC-2 assessed as growth inhibition after 18 hrs by broth dilution method; type: functional; details: NIHJ JC-2, 18 h; outline: as §9
Staphylococcus aureus = experiment: Antibacterial activity against Staphylococcus aureus FDA 209P JC-1 assessed as growth inhibition after 18 hrs by broth dilution method; type: functional; details: FDA 209P JC-1, 18 h; outline: as §9
Rattus norvegicus [18] = experiment: Diabetogenic activity in Wistar rat assessed as increase in blood sugar level at 68 mg/kg, iv administered as single dose by glucose oxidase method; type: ADME, organism-based; parameters: dose 68 mg/kg, route intravenous; details: in vivo; outline: as §4

| Compound | Activity (Mus musculus [1]) | T/C (Ehrlich [2]) | Activity (Mus musculus [3]) | Activity (Rattus norvegicus [4]) | ILS at 100 mg/kg (L1210 [5]) | Activity (Mus musculus [6]) | T/C [7] | selectivity ratio [8] | T/C (Ehrlich [9]) | LD10 (Mus musculus [10]) | LD50 [11] | Ratio (Mus musculus [12]) | ILS at 50 mg/kg (L1210 [13]) | Activity (Mus musculus [14]) | Activity (Mus musculus [15]) | other results |
| --- | --- | --- | --- | --- | --- | --- | --- | --- | --- | --- | --- | --- | --- | --- | --- | --- |
| CCCN(N=O)C(=O)N[C@H]1[C@H](OC)O[C@H](CO)[C@@H](O)[C@@H]1O | Non-toxic | 72% | Non-toxic | Non-toxic | 7% | Non-toxic | 69% |  |  |  |  |  |  |  |  |  |
| CCCCO[C@H]1O[C@H](CO)[C@@H](O)[C@H](O)[C@H]1NC(=O)N(C)N=O |  |  |  | Non-toxic |  | Non-toxic | 20% | 2 | 16% | 1200 mg/kg | 2000 mg/kg | 2 | 30% | Non-toxic | Non-toxic |  |
| CO[C@H]1O[C@H](CO)[C@@H](O)[C@H](O)[C@H]1NC(=O)N(C)N=O |  |  |  |  |  |  |  | 2 | 16% | 1380 mg/kg | 1930 mg/kg | 2 | 35% | Non-toxic | Non-toxic | MIC (Proteus vulgaris): > 1000 µg/mL; MIC (Salmonella typhi): > 1000 µg/mL; MIC (Bacillus subtilis): > 1000 µg/mL; MIC (Micrococcus luteus): > 1000 µg/mL; T/C [16]: 37%; MIC (Enterococcus faecalis): > 1000 µg/mL; Activity (Mus musculus [17]): Non-toxic; MIC (Klebsiella pneumoniae): > 1000 µg/mL; MIC (Pseudomonas fluorescens): > 1000 µg/mL; MIC (Shigella sonnei): > 1000 µg/mL; MIC (Escherichia coli): > 1000 µg/mL; MIC (Staphylococcus aureus): > 1000 µg/mL; Activity (Rattus norvegicus [18]): Non-toxic |
| CCCCN(N=O)C(=O)N[C@H]1[C@H](OC)O[C@H](CO)[C@@H](O)[C@@H]1O |  | 52% | Non-toxic | Non-toxic |  | Non-toxic | 54% |  |  |  |  |  | 12% |  | Non-toxic |  |
| CCCCO[C@H]1O[C@H](CO)[C@@H](O)[C@H](O)[C@H]1NC(=O)N(CCCC)N=O |  | 53% | Non-toxic | Non-toxic |  | Non-toxic | 80% | 2 |  | 410 mg/kg | 660 mg/kg | 2 |  |  |  |  |
| CCO[C@@H]1O[C@H](CO)[C@@H](O)[C@H](O)[C@H]1NC(=O)N(CC)N=O | Non-toxic |  |  | Non-toxic | 10% | Non-toxic | 59% |  |  |  |  |  |  |  |  |  |
